Data from ChEMBL document CHEMBL1926569, “Novel (E)-1-(4-methyl-2-(alkylamino)thiazol-5-yl)-3-arylprop-2-en-1-ones as potent antimicrobial agents” (2011).

Key:
Talaromyces funiculosus [1] = assay: Ratio of bifonazole to compound for Penicillium funiculosum ATCC 36839; type: functional
Aspergillus flavus [2] = assay: Antifungal activity against Aspergillus flavus ATCC 9643 incubated for 72 hrs followed by serial sub-cultivation for 72 hrs by serial dilution technique; type: functional; details: ATCC 9643, 72 h
Method in brief: (§1)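 MFC: material from 72 h malt broth microdilution wells was serially sub-cultured into fresh broth plates and incubated a further 72 h at 28 °C. Fungicidal concentration is taken from growth after sub-culture. Duplicate, repeated three times.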

Aspergillus ochraceus [3] = assay: Ratio of bifonazole to compound for Aspergillus ochraceus ATCC 12066; type: functional
Aspergillus ochraceus [4] = assay: Antifungal activity against Aspergillus ochraceus ATCC 12066 after 72 hrs by serial dilution technique; type: functional; details: ATCC 12066, 72 h
Method in brief: (§2)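 Modified microdilution in 96-well plates. Fungi were kept on malt agar at 4 °C. Spores were washed off in sterile 0.85% saline with 0.1% Tween 80. Compounds were dissolved at 1 mg/ml in 5% DMSO with 0.1% Tween 80 and added to malt broth with inoculum. Plates were shaken at 160 rpm for 72 h at 28 °C. Duplicate, repeated three times.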

Escherichia coli [5] = assay: Antibacterial activity against Escherichia coli ATCC 35210 incubated for 24 hrs followed by serial sub-cultivation for 24 hrs by microdilution; type: functional; details: ATCC 35210, 24 h
Method in brief: (§3)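 MBC: after the 24 h LB broth microdilution (1.0 × 10⁴ CFU per well, 160 rpm), wells were serially sub-cultured into fresh broth plates and incubated a further 24 h. MBC is the lowest concentration with no visible growth, taken as 99.5% killing of the original inoculum. Duplicate, repeated three times.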

Staphylococcus aureus [6] = assay: Antibacterial activity against Staphylococcus aureus ATCC 6538 after 24 hrs by microdilution method; type: functional; details: ATCC 6538, 24 h
Method in brief: (§4)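 Broth microdilution in 96-well plates. Bacterial suspensions were adjusted in sterile saline to 1.0 × 10⁵ CFU/ml, prepared daily and kept at 4 °C. Compound was added to LB broth with 1.0 × 10⁴ CFU per well and shaken at 160 rpm for 24 h at […] (so in the source). MIC is the lowest concentration with no visible growth under a binocular microscope. OD655 was also read. Duplicate, repeated three times.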

Candida albicans [7] = assay: Ratio of ketoconazole to compound for Candida albicans isolated from human; type: functional
Aspergillus fumigatus [8] = assay: Ratio of ketoconazole to compound for Aspergillus fumigatus isolated from human; type: functional
Candida albicans [9] = assay: Ratio of bifonazole to compound for Candida albicans isolated from human; type: functional
Listeria monocytogenes [10] = assay: Antibacterial activity against Listeria monocytogenes NCTC 7973 incubated for 24 hrs followed by serial sub-cultivation for 24 hrs by microdilution; type: functional; details: NCTC 7973, 24 h; method in brief: as §3
Listeria monocytogenes [11] = assay: Antibacterial activity against Listeria monocytogenes NCTC 7973 after 24 hrs by microdilution method; type: functional; details: NCTC 7973, 24 h; method in brief: as §4
Micrococcus flavus [12] = assay: Antibacterial activity against Micrococcus flavus ATCC 10240 incubated for 24 hrs followed by serial sub-cultivation for 24 hrs by microdilution; type: functional; details: ATCC 10240, 24 h; method in brief: as §3
Aspergillus niger [13] = assay: Antifungal activity against Aspergillus niger ATCC 6275 after 72 hrs by serial dilution technique; type: functional; details: ATCC 6275, 72 h; method in brief: as §2
Aspergillus niger [14] = assay: Antifungal activity against Aspergillus niger ATCC 6275 incubated for 72 hrs followed by serial sub-cultivation for 72 hrs by serial dilution technique; type: functional; details: ATCC 6275, 72 h; method in brief: as §1
Penicillium ochrochloron [15] = assay: Antifungal activity against Penicillium ochrochloron ATCC 9112 incubated for 72 hrs followed by serial sub-cultivation for 72 hrs by serial dilution technique; type: functional; details: ATCC 9112, 72 h; method in brief: as §1
Aspergillus flavus [16] = assay: Antifungal activity against Aspergillus flavus ATCC 9643 after 72 hrs by serial dilution technique; type: functional; details: ATCC 9643, 72 h; method in brief: as §2
Talaromyces funiculosus [17] = assay: Antifungal activity against Penicillium funiculosum ATCC 36839 after 72 hrs by serial dilution technique; type: functional; details: ATCC 36839, 72 h; method in brief: as §2
Escherichia coli [18] = assay: Antibacterial activity against Escherichia coli ATCC 35210 after 24 hrs by microdilution method; type: functional; details: ATCC 35210, 24 h; method in brief: as §4
Enterococcus faecalis [19] = assay: Antibacterial activity against Enterococcus faecalis isolated from human after 24 hrs by microdilution method; type: functional; method in brief: as §4
Talaromyces funiculosus [20] = assay: Antifungal activity against Penicillium funiculosum ATCC 36839 incubated for 72 hrs followed by serial sub-cultivation for 72 hrs by serial dilution technique; type: functional; details: ATCC 36839, 72 h; method in brief: as §1
Pseudomonas aeruginosa [21] = assay: Antibacterial activity against Pseudomonas aeruginosa ATCC 27853 incubated for 24 hrs followed by serial sub-cultivation for 24 hrs by microdilution; type: functional; details: ATCC 27853, 24 h; method in brief: as §3
Trichoderma viride [22] = assay: Ratio of bifonazole to compound for Trichoderma viride IAM 5061; type: functional
Enterococcus faecalis [23] = assay: Antibacterial activity against Enterococcus faecalis isolated from human incubated for 24 hrs followed by serial sub-cultivation for 24 hrs by microdilution; type: functional; method in brief: as §3
Candida albicans [24] = assay: Antifungal activity against Candida albicans isolated from human after 72 hrs by serial dilution technique; type: functional; method in brief: as §2
Micrococcus flavus [25] = assay: Antibacterial activity against Micrococcus flavus ATCC 10240 after 24 hrs by microdilution method; type: functional; details: ATCC 10240, 24 h; method in brief: as §4
Aspergillus ochraceus [26] = assay: Antifungal activity against Aspergillus ochraceus ATCC 12066 incubated for 72 hrs followed by serial sub-cultivation for 72 hrs by serial dilution technique; type: functional; details: ATCC 12066, 72 h; method in brief: as §1
Trichoderma viride [27] = assay: Antifungal activity against Trichoderma viride IAM 5061 incubated for 72 hrs followed by serial sub-cultivation for 72 hrs by serial dilution technique; type: functional; details: IAM 5061, 72 h; method in brief: as §1
Pseudomonas aeruginosa [28] = assay: Ratio of ampicillin MIC to compound MIC for Pseudomonas aeruginosa ATCC 27853; type: functional
Aspergillus niger [29] = assay: Ratio of bifonazole to compound for Aspergillus niger ATCC 6275; type: functional
Penicillium ochrochloron [30] = assay: Ratio of ketoconazole to compound for Penicillium ochrochloron ATCC 9112; type: functional
Trichoderma viride [31] = assay: Antifungal activity against Trichoderma viride IAM 5061 after 72 hrs by serial dilution technique; type: functional; details: IAM 5061, 72 h; method in brief: as §2
Candida albicans [32] = assay: Antifungal activity against Candida albicans isolated from human incubated for 72 hrs followed by serial sub-cultivation for 72 hrs by serial dilution technique; type: functional; method in brief: as §1
Bacillus cereus [33] = assay: Antibacterial activity against clinical isolate of Bacillus cereus incubated for 24 hrs followed by serial sub-cultivation for 24 hrs by microdilution; type: functional; method in brief: as §3
Pseudomonas aeruginosa [34] = assay: Antibacterial activity against Pseudomonas aeruginosa ATCC 27853 after 24 hrs by microdilution method; type: functional; details: ATCC 27853, 24 h; method in brief: as §4
Aspergillus ochraceus [35] = assay: Ratio of ketoconazole to compound for Aspergillus ochraceus ATCC 12066; type: functional
Bacillus cereus [36] = assay: Antibacterial activity against clinical isolate of Bacillus cereus after 24 hrs by microdilution method; type: functional; method in brief: as §4
Staphylococcus aureus [37] = assay: Antibacterial activity against Staphylococcus aureus ATCC 6538 incubated for 24 hrs followed by serial sub-cultivation for 24 hrs by microdilution method; type: functional; details: ATCC 6538, 24 h; method in brief: as §3
Penicillium ochrochloron [38] = assay: Antifungal activity against Penicillium ochrochloron ATCC 9112 after 72 hrs by serial dilution technique; type: functional; details: ATCC 9112, 72 h; method in brief: as §2
Penicillium ochrochloron [39] = assay: Ratio of bifonazole to compound for Penicillium ochrochloron ATCC 9112; type: functional
Salmonella typhimurium [40] = assay: Antibacterial activity against Salmonella Typhimurium ATCC 13311 after 24 hrs by microdilution method; type: functional, Salmonella enterica subsp. enterica serovar Typhimurium; details: Salmonella enterica, ATCC 13311, 24 h; method in brief: as §4
Salmonella typhimurium [41] = assay: Antibacterial activity against Salmonella Typhimurium ATCC 13311 incubated for 24 hrs followed by serial sub-cultivation for 24 hrs by microdilution; type: functional, Salmonella enterica subsp. enterica serovar Typhimurium; details: Salmonella enterica, ATCC 13311, 24 h; method in brief: as §3
Aspergillus ochraceus [42] = assay: Antifungal activity against Aspergillus ochraceus after 72 hrs by serial dilution technique
Aspergillus fumigatus [43] = assay: Antifungal activity against Aspergillus fumigatus isolated from human incubated for 72 hrs followed by serial sub-cultivation for 72 hrs by serial dilution technique; type: functional; method in brief: as §1

CNc1nc(C)c(C(=O)/C=C/c2ccc(F)cc2)s1
111 µM: MBC (Pseudomonas aeruginosa [21])
32.6 µM: MIC (Micrococcus flavus [25])
54.3 µM: MIC (Escherichia coli [18]) | MIC (Enterococcus faecalis [19]) | MBC (Bacillus cereus [33]) | MIC (Salmonella typhimurium [40])
72.5 µM: MBC (Escherichia coli [5]) | MIC (Staphylococcus aureus [6]) | MBC (Micrococcus flavus [12]) | MFC (Aspergillus niger [14]) | MFC (Penicillium ochrochloron [15]) | MFC (Talaromyces funiculosus [20]) | MBC (Enterococcus faecalis [23]) | MIC (Candida albicans [24]) | MFC (Aspergillus ochraceus [26]) | MIC (Trichoderma viride [31]) | MIC (Pseudomonas aeruginosa [34]) | MBC (Staphylococcus aureus [37]) | MBC (Salmonella typhimurium [41]) | MFC (Aspergillus fumigatus [43])
10: Ratio (Talaromyces funiculosus [1]) | Ratio (Aspergillus ochraceus [3]) | Ratio (Candida albicans [7]) | Ratio (Aspergillus fumigatus [8]) | Ratio (Candida albicans [9]) | Ratio (Trichoderma viride [22]) | Ratio (Pseudomonas aeruginosa [28]) | Ratio (Aspergillus niger [29]) | Ratio (Penicillium ochrochloron [30]) | Ratio (Aspergillus ochraceus [35]) | Ratio (Penicillium ochrochloron [39])
90.6 µM: MFC (Aspergillus flavus [2]) | MBC (Listeria monocytogenes [10]) | MIC (Listeria monocytogenes [11]) | MFC (Trichoderma viride [27]) | MFC (Candida albicans [32])
36.2 µM: MIC (Aspergillus ochraceus [4]) | MIC (Aspergillus niger [13]) | MIC (Aspergillus flavus [16]) | MIC (Talaromyces funiculosus [17]) | MIC (Bacillus cereus [36]) | MIC (Penicillium ochrochloron [38]) | MIC (Aspergillus ochraceus [42])
